In PubChem BioAssay AID1216 (Sanford-Burnham Center for Chemical Genomics, 2008):
Hit rate of the full screen: of about 190,000 compounds, about 660 (0.35%) were called active. This excerpt belongs to a sample that is enriched for actives. Unmarked numbers belong to inactive results.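 Rule for the calls: active = activation factor of 2 or more at 20 µM; inactive = the rest.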

Each molecule was assayed against Mannose-6-phosphate isomerase (Homo sapiens) (UniProt P34949) (assay: MPI activation at elevated mannose 6-phosphate – biochemical, fluorescence intensity, near-saturating mannose 6-phosphate, primary screen (AID 1216)). Details: coupled PMI enzyme assay, resazurin fluorescence, 20 min; at 20 µM; stronger effect = higher value; 1 = untreated enzyme, 0 = substrate-free blank.
Mannose-6-phosphate isomerase (Homo sapiens), sequence (P34949 whole entry, looked up): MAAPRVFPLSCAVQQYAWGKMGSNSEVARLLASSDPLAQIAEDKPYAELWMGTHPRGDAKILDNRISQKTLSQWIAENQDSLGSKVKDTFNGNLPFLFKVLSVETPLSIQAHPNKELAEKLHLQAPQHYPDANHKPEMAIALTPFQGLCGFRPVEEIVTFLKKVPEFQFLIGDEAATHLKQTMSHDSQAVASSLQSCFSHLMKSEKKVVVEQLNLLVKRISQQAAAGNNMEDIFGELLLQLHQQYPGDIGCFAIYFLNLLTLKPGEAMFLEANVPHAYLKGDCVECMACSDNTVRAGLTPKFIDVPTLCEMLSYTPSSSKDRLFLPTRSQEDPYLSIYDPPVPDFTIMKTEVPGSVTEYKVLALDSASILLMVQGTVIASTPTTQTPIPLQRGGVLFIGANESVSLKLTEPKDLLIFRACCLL
Procedure, shortened: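 Test system: human phosphomannose isomerase with PGI, G6PDH, diaphorase coupling enzymes / Doses: 20 µM compound, 1% DMSO / Times: enzyme reaction with compound 20 min at room temperature / Measured by: Diaphorase-driven resazurin-to-resorufin fluorescence, excitation 544, emission 590 nm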
With `O=C(CN1CCN(c2ccccc2F)CC1)c1ccc2c(c1)OCO2` the activation factor was 2 (active).
With `O=S1(=O)CC/C(=N\Nc2ccc(F)cc2)c2ccsc21` the activation factor was 2.6 (active).
For `CCN(CC)C(=O)C(=O)Nc1cccc(Br)c1`, the activation factor was 0.9.
`S=C(NC1CCCCC1)NN1CCOCC1` gave an activation factor of 1.1.
Molecule `Cc1cccc(N=C2NC(=O)/C(=C/c3cn(C)c4ccccc34)S2)c1` has an activation factor of 0.9.
Work on `COC(=O)c1[nH]c2ccccc2c1NC(=O)CN1CCCc2ccccc21` yielded an activation factor of 0.9.
For `Cc1nccn1CCC1CCCCN1C(=O)CCc1nnc(-c2ccsc2)o1` (configuration not stated), the activation factor was 0.9.
In the case of `OCC(O)CN(c1ccccc1)c1ccccc1` (configuration not stated), the activation factor is reported as 1.
In the case of `Cc1scc(C(=O)NNC(=S)NCc2ccccc2)c1C`, the activation factor is reported as 1.1.
`COc1ccc(Br)cc1/C=N/Nc1ccc(Cl)c(C(=O)O)c1` was tested, and the activation factor was 2.6 (active).
In the case of `CCOC(=O)/C(=N\Nc1cc(Cl)ccc1Cl)N1CCN(C)CC1`, the activation factor is reported as 1.
`COc1cc(/C=N/O)ccc1OCc1ccc([N+](=O)[O-])cc1` was tested, and the activation factor was 1.
Work on `c1ccc2[nH]c(-c3nc4ccccc4[nH]3)nc2c1` yielded an activation factor of 1.1.
With `S=c1[nH]nc(NCCc2ccccc2)s1` the activation factor was 2.1 (active).
In the case of `COc1ccc(N/N=C2/CCCCC2=O)cc1`, the activation factor is reported as 2 (active).
Work on `CCOc1cc(N2CCOCC2)c(OCC)cc1NC(=O)c1ccc(C)s1` yielded an activation factor of 0.7.
With `Cc1cc(/C=C2/NC(=O)NC2=O)c(C)n1-c1cccnc1` the activation factor was 0.9.
`NS(=O)(=O)c1cccc(NC(=O)CN2CCCc3ccccc32)c1` gave an activation factor of 1.1.
For `CC(C)C(=O)Nc1ccc2oc(=O)ccc2c1`, the activation factor was 1.
With `N/C(=N\OS(=O)(=O)c1cccc([N+](=O)[O-])c1)c1ccncc1` the activation factor was 1.
`CCOC(=O)C1=C(CN2CCCCCC2)NC(=O)NC1c1cccc([N+](=O)[O-])c1` (configuration not stated) was tested, and the activation factor was 0.9.
`O=C(NCc1ccccc1Cl)C1CCCO1` (configuration not stated) gave an activation factor of 1.
`C/C(N)=C(/C#N)C(=O)COC(=O)C1CCN(C(=O)c2ccc(Cl)cc2)CC1` showed an activation factor of 1.
`Cc1cccc(C)c1NC(=O)C1(C)c2cccc[n+]2CC(=O)N1Cc1cccs1` (configuration not stated) was tested, and the activation factor was 2 (active).
`CN1CCN(S(=O)(=O)c2cccc(C(=O)O)c2)CC1` gave an activation factor of 1.1.
`Cc1ccc(CNC(=O)c2cccnc2Cl)cc1` gave an activation factor of 1.
For `Cc1ccc(N2C(=O)C(Cc3ccccc3)NC2=S)cc1` (configuration not stated), the activation factor was 0.8.
`Cc1ccc(N/N=C2\COC(C)(C)CC2=O)cc1` was tested, and the activation factor was 1.9.
In the case of `CCN(CC)CCN1C(=O)C(=O)/C(=C(/O)c2ccc(OC)c(OC)c2)C1c1ccccn1` (configuration not stated), the activation factor is reported as 1.2.
For `CC(C)(C)c1ccc(/C=C/C(=O)Nc2ncccn2)cc1`, the activation factor was 0.8.
With `O=C(CNCc1ccc(Cl)cc1)Nc1cccc(C(=O)O)c1` the activation factor was 1.1.
In the case of `Cc1cc(C)c2nc(SCC(=O)N(C)C3CCS(=O)(=O)C3)cc(C)c2c1` (configuration not stated), the activation factor is reported as 2 (active).
Molecule `COC(=O)c1sc(=S)n(-c2ccccc2)c1N` has an activation factor of 0.9.
`CSc1nc(O)c(Cc2ccccc2)c(=O)[nH]1` showed an activation factor of 1.
Molecule `S=C(Nc1ccc(Br)cc1Cl)N1CCC2(CC1)OCCO2` has an activation factor of 0.9.
`CCCCC(NS(=O)(=O)c1ccc(C)cc1)C(=O)Oc1ccc2c3c(c(=O)oc2c1)CCC3` (configuration not stated) showed an activation factor of 0.9.
`CCOC(=O)Cn1c(N)c(C(=O)OC)sc1=S` gave an activation factor of 1.1.
`COC(=O)c1nc(NC(=O)c2ccc(F)cc2)n[nH]1` showed an activation factor of 1.
`COc1ccccc1N(CC(=O)Nc1ccc(C(F)(F)F)cc1)S(C)(=O)=O` showed an activation factor of 1.1.
For `COc1cc(OC)cc(C(=O)OCC(=O)Nc2ccc(F)cc2F)c1`, the activation factor was 0.9.
For `COc1ccc(OC)c(NC(=O)CN(Cc2ccc(Cl)cc2)S(C)(=O)=O)c1`, the activation factor was 0.8.
With `CSc1cccc(NC(=S)N(Cc2ccccc2)Cc2ccccn2)c1` the activation factor was 0.9.
For `Cc1cc(C)c(OCCN2CC(C)OC(C)C2)c(Br)c1` (configuration not stated), the activation factor was 0.9.
With `COc1ccc(/C=N/N=C2/C(=O)Nc3ccccc32)cc1O` the activation factor was 1.
In the case of `CCc1cccc(C)c1NC(=S)N(CCCN1CCN(C)CC1)Cc1cccs1`, the activation factor is reported as 1.
With `O=C(CO/N=C/c1ccccc1OC(F)F)NC1CCCC1` the activation factor was 1.1.
Work on `O=C1C2C3C=CC(C4CC34)C2C(=O)N1c1nccs1` (configuration not stated) yielded an activation factor of 1.
`Cc1cc(C2=NNC(=Nc3ccc(S(=O)(=O)N4CCOCC4)cc3)SC2)c(C)n1CC1CCCO1` (configuration not stated) was tested, and the activation factor was 2.1 (active).
Work on `COc1ccccc1NC(=S)N1CCN(C(c2ccccc2)c2ccccc2)CC1` yielded an activation factor of 1.
Work on `COc1ccccc1CC(=O)Nc1ccc(F)cc1F` yielded an activation factor of 1.
With `C/C(=N\NC(=S)NCc1ccccc1)C1CCCCC1` the activation factor was 1.2.
For `Cc1cc(Cl)ccc1C(=O)C1CCCN(C(=O)CCN2CCCO2)C1` (configuration not stated), the activation factor was 1.1.
